Measurements: PubChem BioAssay AID588732 (Vanderbilt Specialized Chemistry Center, 2011)
Calls of active or inactive are those of the source.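 The calls were made as follows: active = compound shifting glutamate potency twofold either way, or pushing peak response under 75% or over a set limit; inactive = the rest.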

Target: Metabotropic glutamate receptor 8 (Rattus norvegicus) (UniProt P70579)
Test: rat mGlu8 allosteric modulation, glutamate curve shift, profiling panel, selectivity assay for mGlu5 PAM project, thallium flux, HEK/GIRK cells (AID 588732)
Settings: glutamate CRC shift, at 10 µM; for Emax: measured here: glutamate max response with compound
Outline: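 Test system: rat mGlu8 receptor expressed in HEK/GIRK cells; Also added: glutamate agonist concentration-response curve; Compound: 10 µM test compound, single dose; Controls: glutamate curve without test compound as reference; Read-out: glutamate EC50 shift and %Emax versus no-compound curve; Measured by: FluoZin2 fluorescence slope reporting thallium flux.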

Sequence of Metabotropic glutamate receptor 8 (Rattus norvegicus) (P70579 whole entry, looked up): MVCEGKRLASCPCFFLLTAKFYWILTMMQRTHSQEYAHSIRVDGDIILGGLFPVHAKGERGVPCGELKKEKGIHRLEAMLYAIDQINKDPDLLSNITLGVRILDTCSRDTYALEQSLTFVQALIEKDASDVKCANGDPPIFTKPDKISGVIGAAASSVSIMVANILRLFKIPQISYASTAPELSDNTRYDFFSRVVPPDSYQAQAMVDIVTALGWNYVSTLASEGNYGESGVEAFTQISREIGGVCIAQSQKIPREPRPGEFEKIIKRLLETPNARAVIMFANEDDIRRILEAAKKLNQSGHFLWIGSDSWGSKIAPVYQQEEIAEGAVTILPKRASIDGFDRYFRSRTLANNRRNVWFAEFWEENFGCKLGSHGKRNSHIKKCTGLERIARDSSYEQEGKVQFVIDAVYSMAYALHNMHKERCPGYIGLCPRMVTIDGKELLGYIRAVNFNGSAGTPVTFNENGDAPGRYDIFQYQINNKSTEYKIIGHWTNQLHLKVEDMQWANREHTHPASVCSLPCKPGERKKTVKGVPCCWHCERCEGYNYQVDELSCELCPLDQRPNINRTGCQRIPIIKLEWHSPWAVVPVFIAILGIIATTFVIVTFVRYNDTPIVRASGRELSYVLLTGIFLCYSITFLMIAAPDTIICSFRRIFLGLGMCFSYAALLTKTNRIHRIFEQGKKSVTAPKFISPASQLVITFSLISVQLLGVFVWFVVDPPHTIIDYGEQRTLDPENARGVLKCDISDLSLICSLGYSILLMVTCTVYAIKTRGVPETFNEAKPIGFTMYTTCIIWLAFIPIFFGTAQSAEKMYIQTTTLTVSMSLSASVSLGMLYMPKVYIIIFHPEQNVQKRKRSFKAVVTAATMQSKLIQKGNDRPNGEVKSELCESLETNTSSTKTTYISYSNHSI

For `CC1(NC(=O)c2ccc(C#Cc3cccc(F)c3)cn2)COC1`, the fold shift was 1.1 (inactive) and the Emax was 92%.
With `C[C@@H](NC(=O)c1ccc(C#Cc2cccc(F)c2)cn1)C(C)(C)O` the fold shift was 1.36 (inactive) and the Emax was 89%.
